PDI inh = inhibitors of human protein disulfide isomerase | actives 0.052% (n = 350,000) | AID 588391 | inhibition, % at 10 µM | PDI insulin aggregation turbidity, A650, 90 min | P07237;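 active = mean inhibition across replicates of 30% or more, whatever share of single replicates reach that level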
CAL PDZ FP-1 = inhibitors of human CAL PDZ peptide binding; purified CAL PDZ, TMR-peptide fluorescence polarization, 1 h; inhibition, % at 24.9 µM; actives 0.92% (n = 300,000); AID 602252;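 active = mean inhibition of at least 30% with at least half of replicates also reaching 30%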;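 note: 0% = DMSO neutral control and 100% = excess unlabeled competitor peptide PRC23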
CAL PDZ FP-2 = blocks peptide binding to human CAL PDZ domain; actives 0.02% (n = 330,000); purified CAL PDZ, TMR-peptide fluorescence polarization, 1 h; AID 504414; inhibition, % at 20 µM; Q9HD26;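 active = highest replicate inhibition of at least 40%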;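 note: plate controls were DMSO neutral control wells for no effect and unlabeled competitor peptide control wells for full effect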
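material = purified tagged CAL PDZ domain construct (CerCALP) | compound dosing = 20 µM, one dose | times = 1 h at RT | measured by = fluorescence polarization from S- and P-plane intensities, G-factor corrected | read-out = inhibition from polarization loss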
ERp5 block = blocks human ERp5 reductase activity on insulin; Q15084; ERp5 insulin aggregation, absorbance 650 nm, 90 min; inhibition, % at 9.99 µM; actives 0.05% (n = 350,000); AID 651711;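 active = mean replicate inhibition above about 25%, with every replicate also reaching it, limit read from the data, passing the limit was not always enough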
Rin1-Abl PPI inh = blocks binding of human Rin1 to Abl; P00519+Q13671; TR-FRET Rin1/Abl binding, biochemical; inhibition, % at 7.35 µM; actives 0.4% (n = 360,000); in the data active = inhibition above about 5%, passing the limit was not always enough
ERAP1 HTS inh = blocks human ERAP1 aminopeptidase activity; recombinant ERAP1, Leu-AMC fluorescence, 60 min; inhibition, % at 10.7 µM; AID 652197; actives 0.15% (n = 340,000);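 active = mean replicate inhibition of at least 30%, or all replicates individually reaching that 30% level; inactive = mean below 30% and not every replicate reaching it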;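 note: 0% = neutral control wells and 100% = L-leucinethiol positive control wells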
An asterisk follows results filed as active; . = not tested or not shown. Sampled rows, rich in hits. Any-hit rate of the full collection: about 1.1%.

SMILES	PDI inh	CAL PDZ FP-1	CAL PDZ FP-2	ERp5 block	Rin1-Abl PPI inh	ERAP1 HTS inh
CC1CN(CCCCOc2ccc3ccccc3c2)CC(C)O1 (centres undefined)	0	0	0	8	-2	-4
C=CCNc1oc(-c2ccco2)nc1S(=O)(=O)c1ccccc1	5	.	-1	-3	-1	-4
O=S(=O)(O)c1ccc(N=NNc2ccc(Br)cc2)cc1	-6	52*	-1	-1	-1	5
COc1ccc(OCCC(=O)OCC(=O)NCc2ccc(F)cc2)cc1	-3	47*	-2	2	-4	4
CC(C)Nc1cc(C(C)(C)C)nc2c(-c3ccccc3)cnn12	2	133*	-1	-7	-2	.
COc1ccc(CN(C)C[C@@H]2Oc3ccc(NC(=O)Cc4ccccc4)cc3C(=O)N([C@@H](C)CO)C[C@H]2C)cc1	.	.	.	1	.	0
CC(C)C(=O)Nc1ccc2c(c1)C(=O)N(C)[C@@H]1CC[C@H](CC(=O)NCC3CC3)O[C@@H]1CO2	.	.	.	-4	.	0
O=C(CCCSc1ccccc1)Nc1nc(-c2ccco2)c(-c2ccco2)s1	7	.	-1	0	2	1
CC(C)(C)NC(=O)C[C@H]1C[C@H](C(=O)N2CCCCC2)[C@@]2(C)c3[nH]c4cc(-c5ccco5)ccc4c3CCN2C1=O	5	65*	0	0	1	-2
CCOc1ccc(C(C(=O)NCC2CCCO2)N(C(=O)c2snc(C(N)=O)c2N)c2cccc(F)c2)cc1 (centres undefined)	-9	-8	-1	1	3	5
CC12CCC(=O)N1C(C(=O)N1CCN(S(=O)(=O)c3ccccc3F)CC1)CS2 (centres undefined)	6	-2	-2	0	-5	0
C=CCOc1ccc(Br)cc1CNC(C)(C)CO	10	-4	1	5	1	-1
CCCCCCC(=O)Oc1cccc(N2C(=O)C3CCCCC3C2=O)c1 (centres undefined)	-3	79*	0	-4	-1	0
O=C(C1CC1)N1CC(=O)N2[C@H](C1)[C@H](c1ccc(C#Cc3cccc(F)c3)cc1)[C@@H]2CO	.	.	.	1	.	0
CCOC(=O)CC1(C)OCC(C[N+]2(C)CCCCC2)O1 (centres undefined)	4	-1	-2	4	-2	96*
COc1ccccc1NC(=O)N1CC(=O)N2[C@H](CO)[C@H](c3ccc(C#CC(C)C)cc3)[C@H]2C1	.	.	.	-4	.	2
COc1ccc2c3c([nH]c2c1)[C@@H](CO)N(C(=O)C1CCCC1)CC31CCN(C(=O)NC(C)C)CC1	.	.	.	27*	.	1
COc1ccc(C(=O)N/N=C/c2c(CO)cnc(C)c2O)cc1	-2	0	0	1	-2	33*
CN(C)S(=O)(=O)c1cccc(COc2ncnc3c(Cl)cc(Cl)cc23)c1	3	56*	0	-1	0	3
COc1cc(NC(=O)C2CCCN(S(=O)(=O)c3cccc4nsnc34)C2)cc(OC)c1 (centres undefined)	2	58*	-1	.	2	.
CNC[C@H]1OCCCC[C@H](C)Oc2ccc(NS(C)(=O)=O)cc2C(=O)N([C@@H](C)CO)C[C@@H]1C	.	.	.	-8	.	1
CCC1CCCCN1C(=O)c1ccc(OC)c(OC2CCN(C(C)=O)CC2)c1 (centres undefined)	-2	0	-1	-3	3	-5
CC(=O)NC(Cc1ccccc1)C(C)=O (centres undefined)	5	100*	33	17	-3	-2
COCC(=O)N1C[C@H](C)[C@H](OC)CN(C)C(=O)c2ccc(NC(=O)c3cc(C)on3)cc2OC[C@@H]1C	.	.	.	5	.	1
CC(C)CNc1nc(N)c([N+](=O)[O-])c(NCC2CCCO2)n1 (centres undefined)	1	7	0	5	1	0
C=CCc1ccc(OCCCCN2CC(C)OC(C)C2)c(OC)c1 (centres undefined)	1	58*	-1	.	4	.
COc1cc(-c2nnc(-c3cc(OC)c(OC)c(OC)c3)o2)cc(OC)c1OC	6	44*	-2	.	-5	.
O=C(Nc1ccn(CCOC(=O)c2ccccc2)c(=O)n1)c1ccccc1	.	.	.	0	14	2
